{"source": "paper PMC6102747", "about": "(Molecular Medicine Reports, 2018)", "key": {"Cyp3a2": {"test_system": "Cyp3a2", "assay": "RT-qPCR mRNA expression in small intestine and liver", "assay_type": "in vivo, rats", "details": "KET 75 mg/kg i.g. 7 days, vs control, P<0.001"}, "Cyp3a1": {"test_system": "Cyp3a1", "assay": "RT-qPCR mRNA expression in small intestine and liver", "assay_type": "in vivo, rats", "details": "KET 75 mg/kg i.g. 7 days, vs control, P<0.001"}, "Mdr1": {"test_system": "Mdr1", "assay": "RT-qPCR mRNA expression in small intestine and liver", "assay_type": "in vivo, rats", "details": "VER 4 mg/kg i.g. 7 days, vs control, P<0.001", "method_in_brief": "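Rats, 3 per group, dosed once daily for 7 days: phosphate buffer 5 ml/kg i.v., test compound 2.5/5/10 mg/kg i.v. in phosphate buffer, ketoconazole 75 mg/kg i.g. in olive oil, or verapamil 4 mg/kg i.g. in water. Olive oil 5 ml/kg gavaged 30 min after day-7 dose. Killed 24 h post-dose after overnight fast; liver and intestinal mucosa snap-frozen. qPCR: 40 cycles, 58°C annealing; 2−ΔΔCq.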"}, "P-gp": {"test_system": "P-gp", "assay": "Western blot protein expression in small intestine and liver", "assay_type": "in vivo, rats", "details": "rat, in vivo"}, "[1]": {"details": "healthy volunteers, cited from earlier work"}}, "note": "Several values for one entry are separate records, joined by “and”; a condition that tells them apart may be missing. Identical values can stand only once. Like-named read-outs stand apart in the source and are kept apart here.", "data": [{"smiles": "CC(=O)N1CCN(c2ccc(OCC3COC(Cn4ccnc4)(c4ccc(Cl)cc4Cl)O3)cc2)CC1", "note": "(stereo not shown) [KET, ketoconazole, reference compound]", "values": [{"measurement": "decrease in Cyp3a2 mRNA expression", "setting": "Cyp3a2; liver", "result": 87.39, "unit": "%"}, {"measurement": "decrease in Cyp3a2 mRNA expression", "setting": "Cyp3a2; small intestine", "result": 70.09, "unit": "%"}, {"measurement": "decrease in Cyp3a1 mRNA expression", "setting": "Cyp3a1; liver", "result": 78.64, "unit": "%"}, {"measurement": "decrease in Cyp3a1 mRNA expression", "setting": "Cyp3a1; small intestine", "result": 78.27, "unit": "%"}]}, {"smiles": "COc1ccc(CCN(C)CCCC(C#N)(c2ccc(OC)c(OC)c2)C(C)C)cc1OC", "note": "(stereo not shown) [VER, verapamil, reference compound]", "values": [{"measurement": "decrease in Mdr1 mRNA expression", "setting": "Mdr1; liver", "result": 84.33, "unit": "%"}, {"measurement": "decrease in Mdr1 mRNA expression", "setting": "Mdr1; small intestine", "result": 65.32, "unit": "%"}, {"measurement": "decrease in P-gp protein expression", "setting": "P-gp", "result": "85.02% and 84.54%"}]}, {"smiles": "O=c1c(O)c(-c2ccc(O)c(O)c2)oc2cc(O)cc(O)c12", "note": "[quercetin]", "values": [{"measurement": "increase in AUC of CsA", "setting": "[1]; CsA 30 min following quercetin administration", "result": 36, "unit": "%"}, {"measurement": "increase in AUC of CsA", "setting": "[1]; CsA 3 days following quercetin administration", "result": 47, "unit": "%"}, {"measurement": "increase in AUC of CsA", "setting": "[1]; co-administration of quercetin (5 mg/kg) and CsA", "result": 18, "unit": "%"}]}]}
